pIC50: −log10 of the molar value. Each block holds one compound with its values, some of them ahead of it. Activity calls are given as the source filed them. No cut-off for these calls is given here.
Assays:
[1] = test system: PC-3; assay: Cytotoxicity against human PC3 cells after 72 hrs by MTT assay; format: functional, cell-based; settings: PC-3, 72 h
Procedure, shortened: (§1)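 Cells grown in RPMI with 10% heat-inactivated fetal calf serum and exposed to compound for 72 h. Overall growth read by MTT colorimetric assay; IC50 derived from it. Six replicates per condition.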

[2] = Cytotoxicity against human U373 cells after 72 hrs by MTT assay; format: functional, cell-based, U-373MG ATCC; settings: U373 MG; procedure, shortened: as §1
[3] = Cytotoxicity against human Hs683 cells after 72 hrs by MTT assay; format: functional, cell-based; settings: Hs 683, 72 h; procedure, shortened: as §1
[4] = test system: MCF7; assay: Cytotoxicity against human MCF7 cells after 72 hrs by MTT assay; format: functional, cell-based; settings: MCF7, 72 h; procedure, shortened: as §1
[5] = test system: A549; assay: Cytotoxicity against human A549 cells after 72 hrs by MTT assay; format: functional, cell-based; settings: A549, 72 h; procedure, shortened: as §1
[6] = test system: SK-MEL-28; assay: Cytotoxicity against human SK-MEL-28 cells after 72 hrs by MTT assay; format: functional, cell-based; settings: SK-MEL-28, 72 h; procedure, shortened: as §1
[7] = test system: Hs 683; assay: Inhibition of RAS oncogene activity in human Hs683 cells at 2 mM after 5 to 29 mins by ELISA; format: cell-based; settings: in the assay text read “5 to 20 mins” for “5 to 29 mins”
Procedure, shortened: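 Hs683 glioma cells treated with 2 mM for 5 and 20 min, lysed, 100 µg protein used. GTP-Ras captured by GST-Raf-RBD and detected with H-Ras antibody, HRP secondary and chemiluminescence.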

[8] = Ratio of perillyl alcohol IC50 to compound IC50 for human U373 cells; format: functional, U-373MG ATCC
[9] = Chemical stability of the compound in RPMI culture medium after 72 hrs by mass spectroscopic analysis; format: physicochemical
Procedure, shortened: (§2)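 5 mM DMSO stock diluted 100-fold in water or RPMI and held at 37 °C for 72 h. Samples infused into ESI-QTOF MS (positive mode, scan 110–950 m/z) with FA 0.2%-MeOH 50:50 as solvent.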

[10] = test system: PC-3; assay: Ratio of perillyl alcohol IC50 to compound IC50 for human PC3 cells; format: functional
[11] = organism: Cavia porcellus; assay: Inhibition of guinea pig brain Na+/K+-ATPase at 1 mM preincubated for 10 mins measured after 30 mins relative to control
[12] = test system: A549; assay: Ratio of perillyl alcohol IC50 to compound IC50 for human A549 cells; format: functional
[13] = Growth inhibition of NMRI mouse astrocytes at 30 to 300 uM after 72 hrs by MTT assay; format: cell-based, Astrocyte; settings: read-out: GI
Procedure, shortened: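 Mouse astrocyte primocultures were plated in uncoated T25 flasks for 72 h, medium was changed and cells grown to confluence. Tested at 0, 30, 60 and 300 µM by MTT colorimetric assay.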

[14] = test system: Hs 683; assay: Selectivity index for NMRI mouse astrocytes over human Hs683 cells
[15] = Selectivity index for human U373 cells over NMRI mouse astrocytes; design: species or system U-373MG ATCC
[16] = test system: MCF7; assay: Ratio of perillyl alcohol IC50 to compound IC50 for human MCF7 cells; format: functional
[17] = test system: Hs 683; assay: Cytostatic activity against human Hs683 cells at 40 uM after 48 to 72 hrs by videomicroscopic analysis relative to control; format: functional
Procedure, shortened: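 Hs683 glioma cells, untreated or at 40 µM, filmed by computer-assisted phase-contrast videomicroscopy over 72 h, one image every 4 min (1080 images), in triplicate. Growth rate = cell count in last image / first image. GGR index = treated ratio / control ratio.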

[18] = test system: SK-MEL-28; assay: Ratio of perillyl alcohol IC50 to compound IC50 for human SK-MEL-28 cells; format: functional
[19] = test system: Hs 683; assay: Ratio of perillyl alcohol IC50 to compound IC50 for human Hs683 cells; format: functional
[20] = Growth inhibition of NMRI mouse astrocytes after 72 hrs by MTT assay; format: cell-based; settings: Astrocyte
[21] = Chemical stability of the compound in water after 72 hrs by mass spectroscopic analysis; format: physicochemical; settings: buffer; procedure, shortened: as §2
[22] = organism: Cavia porcellus; assay: Inhibition of guinea pig kidney Na+/K+-ATPase at 1 mM preincubated for 10 mins measured after 30 mins relative to control
[23] = organism: Cavia porcellus; assay: Inhibition of ouabain-insensitive Mg++ATPase in guinea pig brain homogenate at 0.1 to 1mM; format: tissue-based
Procedure, shortened: (§3)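 Brain and kidney homogenates in 110 mM NaCl, 20 mM KCl, 5 mM MgCl2, 50 mM Tris-HCl pH 7.6 with 5 mM ATP; 10 min preincubation at 37 °C, 30 min reaction. Ouabain-insensitive Mg++ATPase activity measured with 3.6 mM ouabain across 0.1–1.0 mM compound.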

[24] = organism: Cavia porcellus; assay: Non competitive inhibition of guinea pig kidney Na+/K+-ATPase by double reciprocal plot analysis in presence of K+
[25] = organism: Cavia porcellus; assay: Inhibition of guinea pig kidney Na+/K+-ATPase alpha1 preincubated for 10 mins measured after 30 mins relative to POH
[26] = organism: Cavia porcellus; assay: Uncompetitive inhibition of purified guinea pig kidney Na+/K+-ATPase by double reciprocal plot analysis in presence of ATP
[27] = organism: Cavia porcellus; assay: Inhibition of guinea pig kidney Na+/K+-ATPase-mediated K+-activated-p-nitrophenylphosphatase activity
Procedure, shortened: (§4)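 Purified guinea pig brain or kidney Na+/K+-ATPase preparations; K+-activated p-nitrophenylphosphatase activity = total activity minus basal activity, with basal measured by replacing KCl with 1 mM ouabain. Mean ± SEM of 3 experiments.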

[28] = Inhibition of guinea pig kidney Na+/K+-ATPase alpha1 preincubated for 10 mins measured after 30 mins; design: species or system Cavia porcellus
[29] = organism: Cavia porcellus; assay: Inhibition of guinea pig brain Na+/K+-ATPase-mediated K+-activated-p-nitrophenylphosphatase activity; procedure, shortened: as §4
[30] = organism: Cavia porcellus; assay: Non competitive inhibition of guinea pig brain Na+/K+-ATPase by double reciprocal plot analysis in presence of Na+; format: tissue-based
[31] = organism: Cavia porcellus; assay: Uncompetitive inhibition of purified guinea pig brain Na+/K+-ATPase by double reciprocal plot analysis in presence of ATP; format: tissue-based
[32] = test system: Hs 683; assay: Inhibition of RAS oncogene activity in human Hs683 cells at 40 uM after 30 seconds by ELISA relative to control; format: cell-based
Procedure, shortened: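 Hs683 glioma cells exposed 30 s at 40 µM, lysed on ice for 15 min, 100 µg protein used. Active Ras captured on GST-Raf-RBD glutathione plate, detected with H-Ras primary and HRP secondary antibodies, read by chemiluminescence. Compared with untreated cells.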

[33] = organism: Cavia porcellus; assay: Non competitive inhibition of guinea pig kidney Na+/K+-ATPase by double reciprocal plot analysis in presence of Na+
[34] = organism: Cavia porcellus; assay: Non competitive inhibition of guinea pig brain Na+/K+-ATPase by double reciprocal plot analysis in presence of K+; format: tissue-based
[35] = test system: Hs 683; assay: Inhibition of RAS oncogene activity in human Hs683 cells 40 uM after 30 seconds by ELISA relative to POH; format: cell-based
[36] = Inhibition of guinea pig brain Na+/K+-ATPase alpha3 preincubated for 10 mins measured after 30 mins; design: species or system Cavia porcellus
[37] = organism: Cavia porcellus; assay: Inhibition of ouabain-insensitive Mg++ATPase in guinea pig kidney homogenate at 0.1 to 1mM; format: tissue-based; procedure, shortened: as §3
[38] = Inhibition of Na+/K+-ATPase in guinea pig kidney homogenate preincubated for 10 mins measured after 30 mins; format: tissue-based, Cavia porcellus
[39] = Inhibition of Na+/K+-ATPase in guinea pig whole brain homogenate preincubated for 10 mins measured after 30 mins; format: tissue-based, Cavia porcellus
[40] = Inhibition of guinea pig brain Na+/K+-ATPase alpha2 preincubated for 10 mins measured after 30 mins; design: species or system Cavia porcellus

Compound: CCOC(=O)c1sc(N2CCCC2)nc1Cl
pIC50 [1]: 4.11
pIC50 [2]: < 4.00
pIC50 [3]: 4.27
pIC50 [4]: 4.10
pIC50 [5]: 4.21
pIC50 [6]: 4.09

Compound: COC(=O)c1sc2nc(N3CCOCC3)sc2c1C
pIC50 [1]: < 4.00
pIC50 [2]: < 4.00
pIC50 [3]: 4.04
pIC50 [4]: 4.11
pIC50 [5]: 4.02
pIC50 [6]: < 4.00

Compound: O=C(c1ccccc1)c1sc(N2CCOCC2)nc1Cl
pIC50 [1]: < 4.00
pIC50 [2]: 4.04
pIC50 [3]: < 4.00
pIC50 [4]: 4.15
pIC50 [5]: 4.11
pIC50 [6]: < 4.00

Compound: C=C(C)[C@@H]1CC=C(CO)CC1 [PERILLYL ALCOHOL]
pIC50 [1]: < 3.00
pIC50 [2]: < 3.00
inhibition [7]: Active
pIC50 [3]: < 3.00
pIC50 [4]: < 3.00
pIC50 [5]: < 3.00
pIC50 [6]: < 3.00

Stability [9]: Stable
inhibition [11]: > 50%
Stability [21]: Stable
Compound: O=C(c1ccccc1)c1sc(N2CCCCC2)nc1Cl
Ratio IC50 [8]: 10
pIC50 [1]: 4.16
pIC50 [2]: 4.02
pIC50 [3]: 4.44
Ratio IC50 [10]: 10
Ratio IC50 [12]: 10
inhibition at 72 h, up to 300 µM [13]: < 50%
Selectivity Index [14]: >5
pIC50 [4]: 4.25
Selectivity Index [15]: >5
Ratio IC50 [16]: 10
pIC50 [5]: 4.39
Activity [17]: 40%
Ratio IC50 [18]: 10
Ratio IC50 [19]: 10
pIC50 [20]: < 3.52
pIC50 [6]: 4.04

Compound: COC(=O)c1sc2nc(SC)sc2c1C
pIC50 [1]: 4.05
pIC50 [2]: 4.04
pIC50 [3]: 4.10
pIC50 [4]: 4.16
pIC50 [5]: 4.11
pIC50 [6]: < 4.00

Compound: N#Cc1sc(N2CCCC2)nc1Cl
pIC50 [1]: < 4.00
pIC50 [2]: < 4.00
pIC50 [3]: < 4.00
pIC50 [4]: 4.00
pIC50 [5]: < 4.00
pIC50 [6]: < 4.00

Compound: N#Cc1sc(N2CCCCC2)nc1Br
pIC50 [1]: < 4.00
pIC50 [2]: < 4.00
pIC50 [3]: 4.08
pIC50 [4]: 4.11
pIC50 [5]: 4.03
pIC50 [6]: < 4.00

Compound: CC(=O)c1sc(N2CCOCC2)nc1Cl
pIC50 [1]: < 4.00
pIC50 [2]: 4.08
pIC50 [3]: < 4.00
pIC50 [4]: 4.06
pIC50 [5]: < 4.00
pIC50 [6]: < 4.00

Compound: O=C(c1ccccc1)c1sc(N2CCOCC2)nc1Br
pIC50 [1]: < 4.00
pIC50 [2]: < 4.00
pIC50 [3]: 4.03
pIC50 [4]: 4.29
pIC50 [5]: 4.08
pIC50 [6]: < 4.00

Compound: COC(=O)c1sc2nc(N3CCCC3)sc2c1C
pIC50 [1]: < 4.00
pIC50 [2]: 4.05
pIC50 [3]: 4.04
pIC50 [4]: 4.25
pIC50 [5]: 4.07
pIC50 [6]: < 4.00

Compound: CSc1nc(Cl)c(C(=O)c2ccccc2)s1
pIC50 [1]: < 4.00
pIC50 [2]: < 4.00
pIC50 [3]: < 4.00
pIC50 [4]: 4.04
pIC50 [5]: < 4.00
pIC50 [6]: < 4.00

inhibition [22]: > 50%
inhibition [23]: inactive
Stability [9]: Unstable
inhibition [24]: Active
Ratio [25]: 3
inhibition [26]: Active
inhibition [27]: inactive
pIC50 [28]: 3.26
inhibition [29]: Active
inhibition [30]: Active
inhibition [31]: Active
inhibition [11]: > 50%
inhibition [33]: Active
inhibition [34]: Active
pIC50 [36]: 3.60
inhibition [37]: inactive
pIC50 [38]: 3.26
pIC50 [39]: 3.46
pIC50 [40]: 3.60
Stability [21]: Unstable
Compound: O=C(c1ccccc1)c1sc(N2CCCCC2)nc1Br
Ratio IC50 [8]: 10
pIC50 [1]: 4.21
pIC50 [2]: 4.11
pIC50 [3]: 4.42
inhibition [32]: > 50%
Ratio IC50 [10]: 10
Ratio IC50 [12]: 10
inhibition at 72 h, up to 300 µM [13]: < 50%
Selectivity Index [14]: >5
Ratio [35]: 40
pIC50 [4]: 4.46
Selectivity Index [15]: >5
Ratio IC50 [16]: 10
pIC50 [5]: 4.32
Activity [17]: 40%
Ratio IC50 [18]: 10
Ratio IC50 [19]: 10
pIC50 [20]: < 3.52
pIC50 [6]: 4.04

Compound: COC(=O)c1sc2nc(N3CCCCC3)sc2c1C
pIC50 [1]: 4.03
pIC50 [2]: < 4.00
pIC50 [3]: < 4.00
pIC50 [4]: 4.05
pIC50 [5]: < 4.00
pIC50 [6]: < 4.00

Compound: O=C(c1ccccc1)c1sc(N2CCCC2)nc1Br
pIC50 [1]: < 4.00
pIC50 [2]: < 4.00
pIC50 [3]: < 4.00
pIC50 [4]: 4.16
pIC50 [5]: 4.01
pIC50 [6]: < 4.00

Compound: CSc1nc(Br)c(C(=O)c2ccccc2)s1
pIC50 [1]: < 4.00
pIC50 [2]: 4.05
pIC50 [3]: < 4.00
pIC50 [4]: 4.17
pIC50 [5]: 4.01
pIC50 [6]: < 4.00

Compound: O=C(c1ccccc1)c1sc(N2CCCC2)nc1Cl
pIC50 [1]: < 4.00
pIC50 [2]: 4.09
pIC50 [3]: 4.36
pIC50 [4]: 4.20
pIC50 [5]: 4.30
pIC50 [6]: 4.01

Reference: ChEMBL document CHEMBL2375228, “4-Bromo-2-(piperidin-1-yl)thiazol-5-yl-phenyl methanone (12b) inhibits Na+/K(+)-ATPase and Ras oncogene activity in cancer cells” (Eur J Med Chem, 2013)
